Assay results taken from ChEMBL document CHEMBL3994567, “Design and synthesis of selective, small molecule inhibitors of coactivator-associated arginine methyltransferase 1 (CARM1)” (Medchemcomm, 2016).
Active and inactive are the calls of the source. No cut-off for these calls is given here.

Key:
[1] = molecular target: T1, Histone-arginine methyltransferase CARM1 (Homo sapiens, UniProt Q86X55); assay: Inhibition of CARM1 (unknown origin)
T1 sequence (Q86X55 whole entry): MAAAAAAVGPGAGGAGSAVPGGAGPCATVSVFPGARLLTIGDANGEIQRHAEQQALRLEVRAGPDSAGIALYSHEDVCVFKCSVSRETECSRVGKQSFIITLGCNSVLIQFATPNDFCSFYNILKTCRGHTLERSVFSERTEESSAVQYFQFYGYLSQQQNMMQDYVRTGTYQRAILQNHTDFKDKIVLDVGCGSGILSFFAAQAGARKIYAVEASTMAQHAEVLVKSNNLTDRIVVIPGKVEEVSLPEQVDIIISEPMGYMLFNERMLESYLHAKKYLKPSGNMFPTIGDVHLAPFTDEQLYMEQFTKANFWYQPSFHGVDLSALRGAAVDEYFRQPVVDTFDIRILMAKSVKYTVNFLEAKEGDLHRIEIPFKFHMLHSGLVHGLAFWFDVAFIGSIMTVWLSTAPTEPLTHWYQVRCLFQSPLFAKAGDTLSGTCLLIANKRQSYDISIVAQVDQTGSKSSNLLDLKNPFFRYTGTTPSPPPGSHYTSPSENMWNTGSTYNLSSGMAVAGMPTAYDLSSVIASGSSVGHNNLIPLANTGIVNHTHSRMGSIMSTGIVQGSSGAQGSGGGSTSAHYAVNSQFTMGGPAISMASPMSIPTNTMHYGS
Method in brief: (§1)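 Radiometric methyltransfer assay. Enzyme transfers a tritiated methyl from ³H-SAM onto a biotin-labelled peptide substrate, with unlabelled SAM added when needed. The methylated peptide is captured in FlashPlate wells and counted by scintillation. IC50 comes from titrating compound under balanced conditions, with both peptide substrate and SAM at their Km concentrations.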

[2] = molecular target: T2, Histone-arginine methyltransferase CARM1 (Homo sapiens) (UniProt Q86X55); assay: Noncompetitive inhibition of CARM1 (unknown origin) at varying levels of peptide substrate and cofactor 3H-SAM by scintillation proximity assay
T2 sequence (whole entry): T1 sequence (Q86X55 whole entry)

[3] = molecular target: Protein arginine N-methyltransferase 5 (Homo sapiens, UniProt O14744); assay: Inhibition of PRMT5 (unknown origin); method in brief: as §1
Sequence of Protein arginine N-methyltransferase 5 (O14744 whole entry): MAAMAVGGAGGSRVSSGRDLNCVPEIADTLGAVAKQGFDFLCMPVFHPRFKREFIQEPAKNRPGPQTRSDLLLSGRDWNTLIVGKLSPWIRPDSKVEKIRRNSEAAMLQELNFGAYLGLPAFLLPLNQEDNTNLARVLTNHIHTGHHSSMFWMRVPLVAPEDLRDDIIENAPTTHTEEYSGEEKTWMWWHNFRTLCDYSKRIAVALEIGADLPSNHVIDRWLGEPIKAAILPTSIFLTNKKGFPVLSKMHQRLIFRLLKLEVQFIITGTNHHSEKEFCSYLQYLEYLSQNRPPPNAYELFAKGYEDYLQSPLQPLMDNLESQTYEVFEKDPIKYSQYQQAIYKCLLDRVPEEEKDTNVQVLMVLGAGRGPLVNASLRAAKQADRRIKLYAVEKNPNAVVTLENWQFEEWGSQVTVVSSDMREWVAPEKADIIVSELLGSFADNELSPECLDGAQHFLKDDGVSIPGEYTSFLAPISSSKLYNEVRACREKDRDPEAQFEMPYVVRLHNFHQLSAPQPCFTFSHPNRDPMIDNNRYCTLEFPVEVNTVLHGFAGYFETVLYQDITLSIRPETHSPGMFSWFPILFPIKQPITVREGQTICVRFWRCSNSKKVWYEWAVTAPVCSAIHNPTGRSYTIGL

SMILES	IC50 [1]	inhibition [2]	IC50 [3]
CNCCN1CCC(NCc2cccc(C(F)(F)F)c2)CC1	302 nM		
CNCCN1CCC(NCc2cccc(Cl)c2)CC1	157 nM		
CNCCN1CC(OCc2cccc(OC(F)(F)F)c2)C1	144 nM		
CNCCN1CCC(NCc2cccc(-c3ccccc3)c2)CC1	330 nM		
CNCCN1CCC(NCc2cccc(OC(F)(F)F)c2)CC1	342 nM		
CNCCN1CCC(NCc2cccc(Br)c2)CC1	94 nM	Active	> 50000 nM
CNCCN1CCC(NCc2cccc(F)c2)CC1	223 nM		
CNCCN1CCC(NCc2ccccc2)CC1	471 nM		> 50000 nM

Now from value to molecule, other results behind:

IC50 [1]	SMILES	inhibition [2]	IC50 [3]
50 nM	CNCCN1CC(NCc2cccc(Cl)c2)C1		
94 nM	CNCCN1CC(NCc2cccc(C(F)(F)F)c2)C1		
67 nM	CNCCN1CC(NCc2cccc(Br)c2)C1		
130 nM	CNCCN1CC(NCc2cccc(F)c2)C1		
90 nM	CNCCN1CC(NCc2cccc(OC(F)(F)F)c2)C1		
